Series [1] in a line: folding enthalpy; higher = less favourable; fluorescence melt of hairpins on a sequencing array, two-state fit. As to conditions: sodium 0.088 M. Put shortly: (§1)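 Bootstrapped two-state fits yielded melting temperature and folding enthalpy for library hairpins. Cy3 fluorescence, with annealed Cy3 and quencher oligos, was imaged on a sequenced MiSeq flow cell in 50 mM Na-HEPES pH 8.0, 25 mM NaCl in 2.5 °C steps up to 60 °C, and normalised to pre-quench Cy3 and to control constructs. Four replicates were combined by inverse variance, and fitted temperatures were raised by 9.35 °C to match UV melts.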

Series [2] in a line: melting temperature; fluorescence melt of hairpins on a sequencing array, two-state fit, raised by 9.35 °C to match UV melts. Particulars: sodium 0.088 M. Put shortly:
as §1

GCACAAGCGAAAGCTTGC (((..(((....)))))): in series [1], the folding enthalpy is -7.33 kcal/mol. Also, the Tm in series [2] came out at 37.8 °C.
Regarding GCACACCGAAAGGTATGC (((.(((....))).))), the folding enthalpy in series [1] was -32.8 kcal/mol. Moreover, the Tm in series [2] is 50.8 °C.
Take GCACACCGAAAGGTCTGC (((.(((....))).))): the folding enthalpy in series [1] is -26.5 kcal/mol. For the same sequence, in series [2], the Tm came out at 47 °C.
The corresponding values for GCACACGAAAGTGAGTGC ((((((....)))..))) are -30.9 kcal/mol and 51.7 °C.
In the case of GCACACGCGAAAGCGTGC (((..(((....)))))), the folding enthalpy in series [1] was -5.12 kcal/mol. In addition, the Tm in series [2] came out at 45 °C.
The like results for GCACACGGAAACATGCGC ((.((.(....).)).)) were, in that order, -19.6 kcal/mol and 30.2 °C.
Turning to GCACACGGAAACGTATGC (((.(((....))).))), the folding enthalpy in series [1] is -28 kcal/mol. In addition, in series [2], the Tm came out at 45.2 °C.
With GCACACGGAAACGTGTAC (.(((((....))))).), the folding enthalpy in series [1] was -13.8 kcal/mol. In series [2], the Tm turned out to be 41.2 °C.
The like results for GCACAGCGAAAGCAGTGC ((((.((....)).)))) were, in that order, -34.1 kcal/mol and 69.2 °C.
The corresponding values for GCACAGCGAAAGCCATGC (((..((....))..))) are -11.9 kcal/mol and 38 °C.
The corresponding values for GCACAGCGAAAGCCGAGC ((.(.((....)).).)) are -12.6 kcal/mol and 39.3 °C.
Take GCACAGCGAAAGCCGTGC ((((.((....)).)))): in series [1], the folding enthalpy is -24.4 kcal/mol. Further, the Tm in series [2] is 65.6 °C.
On to GCACAGCGAAAGCGGGGC ((.(.((....)).).)), for which the folding enthalpy in series [1] is -34.6 kcal/mol. Moreover, in series [2], the Tm amounted to 65.9 °C.
The corresponding values for GCACAGCGAAAGCTAGGC ((..(((....)))..)) are -15.4 kcal/mol and 45.2 °C.
Turning to GCACAGCGAAAGCTCCGC ((..(((....)))..)), the folding enthalpy in series [1] was -9.89 kcal/mol. Besides, the Tm in series [2] was determined as 28.1 °C.
GCACAGCGAAAGCTTCGC ((..(((....)))..)): the folding enthalpy in series [1] is -12.4 kcal/mol. In addition, the Tm in series [2] was found to be 39.8 °C.
The like results for GCACAGGAAACTGTGC ((((((....)))))) were, in that order, -36.1 kcal/mol and 67 °C.
On to GCACAGGGAAACCCGTGC ((((.((....)).)))), for which, in series [1], the folding enthalpy was -36.8 kcal/mol. In series [2], the Tm was 55.4 °C.
The like results for GCACAGGGAAACCTACGC ((..(((....)))..)) were, in that order, -15.8 kcal/mol and 34.9 °C.
The corresponding values for GCACAGGGAAACCTATGC (((.(((....))).))) are -24.2 kcal/mol and 37.1 °C.
The like results for GCACAGGGAAACCTGCAC (..((((....))))..) were, in that order, -10.3 kcal/mol and 28.4 °C.
As to GCACAGTCGAAAGACTGC (((..(((....)))))), the folding enthalpy in series [1] is -8.86 kcal/mol. In addition, in series [2], the Tm amounted to 39.3 °C.
The like results for GCACATCGAAAGATCTGC (((.(((....))).))) were, in that order, -28.3 kcal/mol and 36 °C.
GCACATGGAAACATGCAC (..((((....))))..): in series [1], the folding enthalpy is -15.2 kcal/mol. Besides, in series [2], the Tm was 28.2 °C.
Regarding GCACATGGAAACATGCGC ((.((((....)))).)), in series [1], the folding enthalpy was -48.8 kcal/mol. Moreover, in series [2], the Tm amounted to 49.9 °C.
The corresponding values for GCACCACGAAAGTGATGC (((.(((....))).))) are -36.5 kcal/mol and 55.7 °C.
The corresponding values for GCACCACGAAAGTGTGC (((.(((....)))))) are -34.6 kcal/mol and 58.6 °C.
As for GCACCACGAAAGTGTTGC (((.(((....))).))), the folding enthalpy in series [1] was -35.9 kcal/mol. In addition, the Tm in series [2] came out at 52.6 °C.
The like results for GCACCAGGAAACCGGTGC (((((.(....).))))) were, in that order, -42.4 kcal/mol and 58.3 °C.
The corresponding values for GCACCAGGAAACTGGCGC ((.((((....)))).)) are -41.4 kcal/mol and 55.6 °C.
GCACCATCGAAAGATTGC (((..(((....)))))): the folding enthalpy in series [1] is -20 kcal/mol. In addition, the Tm in series [2] stood at 29.1 °C.
As to GCACCCGAAAGGGCCTGC ((((((....)))..))), the folding enthalpy in series [1] is -13.4 kcal/mol. Further, the Tm in series [2] was 34.5 °C.
The like results for GCACCCTCGAAAGAGTGC (((..(((....)))))) were, in that order, -23.1 kcal/mol and 41.6 °C.
Take GCACCGCGAAAGCACTGC (((..((....))..))): the folding enthalpy in series [1] is -8.63 kcal/mol. Further, the Tm in series [2] turned out to be 31.2 °C.
The like results for GCACCGCGAAAGCGGAGC ((.((((....)))).)) were, in that order, -16.4 kcal/mol and 69 °C.
The corresponding values for GCACCGCGAAAGCGTCGC ((..(((....)))..)) are -12.8 kcal/mol and 41.2 °C.
Turning to GCACCGGCGAAAGCCTGC (((..(((....)))))), the folding enthalpy in series [1] was -12.6 kcal/mol. The Tm in series [2] was 39.1 °C.
The like results for GCACCGGGAAACCGACGC ((..(((....)))..)) were, in that order, -24.1 kcal/mol and 38 °C.
Regarding GCACCGGGAAACCGGCAC (..((((....))))..), the folding enthalpy in series [1] is -8.06 kcal/mol. Besides, in series [2], the Tm was 28.3 °C.
The corresponding values for GCACCTCCGAAAGGATGC (((..(((....)))))) are -21.9 kcal/mol and 36.5 °C.
The like results for GCACCTGGAAACAGGTAC (.(((((....))))).) were, in that order, -13.2 kcal/mol and 40.9 °C.
The corresponding values for GCACGACGAAAGTCTTGC (((.(((....))).))) are -35.8 kcal/mol and 53.7 °C.
Take GCACGCACGAAAGTGTGC (((..(((....)))))): in series [1], the folding enthalpy was -23.2 kcal/mol. Further, the Tm in series [2] amounted to 52.6 °C.
The corresponding values for GCACGCGAAAGCGACTGC ((((((....)))..))) are -12.6 kcal/mol and 43.8 °C.
The corresponding values for GCACGCGAAAGCGATTGC ((((((....)))..))) are -14.2 kcal/mol and 45.9 °C.
For the sequence GCACGCGAAAGCGTCTGC ((((((....)))..))), the folding enthalpy in series [1] is -11.1 kcal/mol. Besides, in series [2], the Tm is 47.4 °C.
On to GCACGCGGAAACGCGCAC (..((((....))))..), for which, in series [1], the folding enthalpy was -7.82 kcal/mol. In addition, the Tm in series [2] turned out to be 31.1 °C.
Take GCACGCGGAAACGCGCGC ((.((((....)))).)): in series [1], the folding enthalpy was -23.5 kcal/mol. Moreover, the Tm in series [2] was 68.5 °C.
The like results for GCACGGCCGAAAGGCTGC (((..(((....)))))) were, in that order, -10 kcal/mol and 45.1 °C.
The corresponding values for GCACGGCGAAAGCAGCGC ((.(.((....)).).)) are -21.1 kcal/mol and 57.2 °C.
The corresponding values for GCACGGCGAAAGCATTGC (((..((....))..))) are -16.6 kcal/mol and 39.9 °C.
Regarding GCACGGCGAAAGCCACGC ((..(((....)))..)), in series [1], the folding enthalpy was -19.1 kcal/mol. Moreover, the Tm in series [2] worked out at 54.9 °C.
The corresponding values for GCACGGCGAAAGCCAGGC ((..(((....)))..)) are -14.9 kcal/mol and 55 °C.
Turning to GCACGGCGAAAGCCCGGC ((..(((....)))..)), in series [1], the folding enthalpy is -15.4 kcal/mol. Also, in series [2], the Tm stood at 50.1 °C.
The like results for GCACGGCGAAAGCCTGGC ((..(((....)))..)) were, in that order, -15.2 kcal/mol and 51.7 °C.
Take GCACGGCGAAAGCGATGC (((..((....))..))): the folding enthalpy in series [1] is -18.2 kcal/mol. Also, in series [2], the Tm amounted to 47.2 °C.
As to GCACGGGCGAAAGCCTGC (((..(((....)))))), in series [1], the folding enthalpy was -12.7 kcal/mol. Besides, the Tm in series [2] was 45.2 °C.
The like results for GCACGGGGAAACCCATGC (((.(((....))).))) were, in that order, -29.5 kcal/mol and 47 °C.
As to GCACGGGGAAACCCGCGC ((.((((....)))).)), in series [1], the folding enthalpy is -36.1 kcal/mol. Moreover, the Tm in series [2] was 58.4 °C.
The corresponding values for GCACGGGGAAACCCGTAC (.(((((....))))).) are -13.2 kcal/mol and 41.7 °C.
GCACGTCGAAAGACTGC (((.(((....)))))): the folding enthalpy in series [1] is -27.5 kcal/mol. Also, in series [2], the Tm was 56.5 °C.
The like results for GCACGTGGAAACACACGC ((..(((....)))..)) were, in that order, -21.3 kcal/mol and 37.8 °C.
The corresponding values for GCACGTGGAAACACATGC (((.(((....))).))) are -31.9 kcal/mol and 45.1 °C.
GCACGTGGAAACACGTAC (.(((((....))))).): the folding enthalpy in series [1] is -14.2 kcal/mol. Also, in series [2], the Tm was determined as 44.1 °C.
The like results for GCACTACGAAAGTACTGC (((.(((....))).))) were, in that order, -26.9 kcal/mol and 37.6 °C.
As to GCACTCACGAAAGTGTGC (((..(((....)))))), the folding enthalpy in series [1] was -23 kcal/mol. Further, in series [2], the Tm came to 48.7 °C.
The like results for GCACTCGAAAGAGACTGC ((((((....)))..))) were, in that order, -17 kcal/mol and 34.6 °C.
The like results for GCACTCGAAAGAGCCTGC ((((((....)))..))) were, in that order, -12.9 kcal/mol and 27.8 °C.
The corresponding values for GCACTCGAAAGAGGTGC ((((((....))).))) are -29.1 kcal/mol and 54.4 °C.
Regarding GCACTCGAAAGAGTCTGC ((((((....)))..))), the folding enthalpy in series [1] was -19.2 kcal/mol. Moreover, the Tm in series [2] was 40.1 °C.
The like results for GCACTCGAAAGAGTGTGC ((((((....)))..))) were, in that order, -20.1 kcal/mol and 63.8 °C.
Take GCACTCGGAAACGGGTGC ((((.((....)).)))): in series [1], the folding enthalpy is -51.6 kcal/mol. Further, the Tm in series [2] was 59.5 °C.
The like results for GCACTGCGAAAGCAAGGC ((..(((....)))..)) were, in that order, -17.8 kcal/mol and 47.5 °C.

For the origin of these results see the array DNA melting data of Ke et al. (doi:10.1101/2024.01.08.574731).
